From paper PMC3034734 (Chemistry & biology, 2009)
Where a chain is given by its changes, count along the chain named. Read-outs that look alike come from different tables or passages of the source.

Experiments:
[1] = target: T1, purified recombinant rat MGL (Rattus norvegicus, UniProt Q8R431); experiment: Inhibition of purified recombinant MGL; format: biochemical
T1 sequence (Q8R431 1-303): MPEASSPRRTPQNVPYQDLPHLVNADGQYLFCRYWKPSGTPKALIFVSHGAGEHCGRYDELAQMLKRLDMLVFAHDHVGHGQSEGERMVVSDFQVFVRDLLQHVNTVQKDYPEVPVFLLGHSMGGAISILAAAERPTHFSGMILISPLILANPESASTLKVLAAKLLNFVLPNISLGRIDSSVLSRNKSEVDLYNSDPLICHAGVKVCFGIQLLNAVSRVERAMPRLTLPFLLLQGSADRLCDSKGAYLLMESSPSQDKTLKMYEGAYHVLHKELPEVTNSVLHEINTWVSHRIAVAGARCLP

[2] = test system: primary cultures of rat cortical neurons; experiment: 2-AG and PEA levels in primary cultures of rat cortical neurons; format: cell-based
[3] = target: T2, non-purified HeLa MGL (wild-type) (Rattus norvegicus, UniProt Q8R431); experiment: Inhibition of non-purified MGL; format: biochemical
T2 sequence (Q8R431 1-303): T1 sequence (Q8R431 1-303)

MGL C208G mutant = target: T3, MGL C208G mutant (Rattus norvegicus, UniProt Q8R431, C208G); experiment: Inhibition of MGL C208G mutant in HeLa cell extracts; format: biochemical
T3 sequence (Q8R431 1-303 C208G): T1 sequence (Q8R431 1-303) with C208G

MGL C201G mutant = target: T4, MGL C201G mutant (Rattus norvegicus, UniProt Q8R431, C201G); experiment: Inhibition of MGL C201G mutant in HeLa cell extracts; format: biochemical
T4 sequence (Q8R431 1-303 C201G): T1 sequence (Q8R431 1-303) with C201G

MGL Cys32 mutant = target: T5, MGL Cys32 mutant (Rattus norvegicus, UniProt Q8R431, C32G); experiment: Inhibition of MGL Cys32 mutant; format: biochemical; conditions: data not shown
T5 sequence (Q8R431 1-303 C32G): T1 sequence (Q8R431 1-303) with C32G

purified MGL = purified MGL (Rattus norvegicus, UniProt Q8R431); format: biochemical
non-purified HeLa MGL = target: T6, non-purified HeLa MGL (Rattus norvegicus, UniProt Q8R431); experiment: Michaelis-Menten kinetic analysis of the MGL reaction; format: biochemical; conditions: for Vmax of MGL in presence of inhibitor: vehicle 200±20; for Mechanism of MGL inhibition: from rapid dilution and kinetic experiments
T6 sequence (Q8R431 1-303): T1 sequence (Q8R431 1-303)

rat ABHD6 = target: T7, rat ABHD6 (Rattus norvegicus, UniProt Q5XI64); experiment: ABHD6 activity assay; format: biochemical
T7 sequence (Q5XI64 1-337): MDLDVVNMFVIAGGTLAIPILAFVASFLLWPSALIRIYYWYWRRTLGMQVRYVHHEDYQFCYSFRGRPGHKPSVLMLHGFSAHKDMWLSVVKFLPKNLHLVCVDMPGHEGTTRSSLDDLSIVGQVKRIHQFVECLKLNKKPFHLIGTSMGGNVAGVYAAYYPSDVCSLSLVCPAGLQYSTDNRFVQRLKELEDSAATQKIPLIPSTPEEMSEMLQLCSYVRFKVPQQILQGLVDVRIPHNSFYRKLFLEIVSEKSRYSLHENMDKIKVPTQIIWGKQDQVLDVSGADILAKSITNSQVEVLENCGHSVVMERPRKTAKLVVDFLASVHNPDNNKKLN

rat ABHD12 = target: T8, rat ABHD12 (Rattus norvegicus, UniProt Q6AYT7); experiment: ABHD12 activity assay; format: biochemical; conditions: in vitro
T8 sequence (Q6AYT7 1-398): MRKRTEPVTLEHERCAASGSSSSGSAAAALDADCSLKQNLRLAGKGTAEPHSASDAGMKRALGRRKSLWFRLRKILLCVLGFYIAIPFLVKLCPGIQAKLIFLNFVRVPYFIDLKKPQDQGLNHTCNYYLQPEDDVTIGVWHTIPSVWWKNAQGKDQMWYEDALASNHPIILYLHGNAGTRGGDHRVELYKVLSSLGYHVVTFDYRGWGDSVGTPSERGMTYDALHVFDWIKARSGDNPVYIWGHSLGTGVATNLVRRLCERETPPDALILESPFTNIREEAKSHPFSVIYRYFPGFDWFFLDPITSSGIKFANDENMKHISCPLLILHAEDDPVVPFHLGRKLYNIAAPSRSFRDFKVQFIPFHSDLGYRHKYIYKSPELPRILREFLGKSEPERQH
Summary of the method: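 Rat full-length ABHD12 (V5-tagged) transiently expressed in HeLa cells, harvested at 48 h, and homogenised in 50 mM Tris-Cl pH 8.0 with 0.32 M sucrose. Modified MGL assay run at pH 7.5 with 3 μg protein per reaction for 30 min at 37°C. Samples extracted; product (m/z 281) quantified by negative-ion ESI LC/MS in SIM mode against heptadecanoic acid standard.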

[4] = test system: rat brain diacylglycerol lipase; experiment: DGL activity in rat brain homogenates; format: biochemical; conditions: in vitro, Table S1
rat brain FAAH = target: T9, rat brain FAAH (Rattus norvegicus, UniProt P97612); experiment: FAAH activity in rat brain homogenates; format: biochemical; conditions: in vitro, Table S1
T9 sequence (P97612 1-579): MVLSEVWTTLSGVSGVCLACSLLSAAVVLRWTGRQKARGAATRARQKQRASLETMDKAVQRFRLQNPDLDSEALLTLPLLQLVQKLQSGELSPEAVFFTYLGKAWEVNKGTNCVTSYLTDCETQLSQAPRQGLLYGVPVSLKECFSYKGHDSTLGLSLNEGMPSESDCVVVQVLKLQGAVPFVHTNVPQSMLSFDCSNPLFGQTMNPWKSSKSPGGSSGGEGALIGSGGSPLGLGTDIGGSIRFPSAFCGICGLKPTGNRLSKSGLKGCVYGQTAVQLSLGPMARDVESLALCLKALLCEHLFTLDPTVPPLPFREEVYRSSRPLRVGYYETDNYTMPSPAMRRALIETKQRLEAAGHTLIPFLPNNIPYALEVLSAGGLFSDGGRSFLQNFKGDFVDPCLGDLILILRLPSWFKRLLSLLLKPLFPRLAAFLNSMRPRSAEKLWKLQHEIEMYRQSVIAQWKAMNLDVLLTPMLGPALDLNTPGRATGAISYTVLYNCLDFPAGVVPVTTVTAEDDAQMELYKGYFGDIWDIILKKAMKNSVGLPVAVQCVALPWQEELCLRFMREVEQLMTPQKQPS

[5] = target: T10, rat recombinant N-acylethanolamide acid amidase (Rattus norvegicus, UniProt Q5KTC7); experiment: NAAA activity assay; format: biochemical; conditions: in vitro, Table S1
T10 sequence (Q5KTC7 131-362 limits assumed): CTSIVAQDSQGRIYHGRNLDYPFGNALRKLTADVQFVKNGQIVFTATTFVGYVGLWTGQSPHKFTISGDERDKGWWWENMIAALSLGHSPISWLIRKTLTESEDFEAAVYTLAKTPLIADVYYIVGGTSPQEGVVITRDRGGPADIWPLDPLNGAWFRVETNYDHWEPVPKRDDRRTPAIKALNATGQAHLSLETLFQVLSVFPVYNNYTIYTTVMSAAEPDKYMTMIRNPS
T10 sequence (Q5KTC7 34-130 limits assumed): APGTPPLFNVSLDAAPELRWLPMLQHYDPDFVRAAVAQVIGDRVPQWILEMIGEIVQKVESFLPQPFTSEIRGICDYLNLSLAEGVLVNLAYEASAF
Summary of the method: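 Rat NAAA (Flag-tagged) from stably transfected HEK293 cells (G418 0.3 mg/ml), prepared by sonication, differential centrifugation, freeze-thaw and 105,000 × g supernatant. 50 μM heptadecenoylethanolamide incubated with 10 μg protein in 50 mM sodium phosphate pH 5.0, 0.1% Triton X-100, 3 mM DTT, 30 min at 37°C. Stopped with cold methanol containing heptadecanoic acid; product (m/z 267) measured by LC/MS SIM.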

[6] = IC50, inhibition of non-purified MGL, cell lysates of MGL-transfected HeLa cells
[7] = IC50, wild-type MGL in HeLa cell extracts, wt control of the mutational analysis

Work on `CC1=C(O)C(=O)C=C2C1=CC=C1[C@@]2(C)CC[C@@]2(C)[C@@H]3C[C@](C)(C(=O)O)CC[C@]3(C)CC[C@]12C` [Celastrol] yielded an IC50 [1] of 1600 ± 400 nM.

`Cc1c(O)c(O)cc2c1CC=C1[C@@]2(C)CC[C@@]2(C)[C@@H]3C[C@](C)(C(=O)O)CC[C@]3(C)CC[C@]12C` [Dihydrocelastrol] showed an IC50 [1] of 15000 ± 4000 nM.

`CC(=O)Oc1cc2c(c(C)c1OC(C)=O)CC=C1[C@@]2(C)CC[C@@]2(C)C3C[C@](C)(C(=O)O)CC[C@]3(C)CC[C@]12C` (some centres unmarked) [Dihydrocelastryl Diacetate] showed an IC50 ([1]; read-out: IC50, inhibition of purified recombinant MGL) of 15000 ± 3000 nM.

`CCCCC/C=C\C/C=C\C/C=C\C/C=C\CCCCN1C(=O)C=CC1=O` [N-arachidonylmaleimide, reference compound] was tested, and the “Effect on 2-AG levels” value [2] was “increased” and the “Effect on PEA levels” value [2] was “increased”.

`COC(=O)[C@]1(C)CC[C@]2(C)CC[C@]3(C)C4=CC=C5C(=CC(=O)C(O)=C5C)[C@]4(C)CC[C@@]3(C)[C@@H]2C1` [Pristimerin] gave an IC50 [3, 6] of 398 ± 68 nM, an IC50 [3, 7] of 350 ± 37 nM and an IC50 (MGL C208G mutant) of 1180 ± 174 nM. The “Effect of Cys201 mutation on inhibitory potency” value (MGL C201G mutant; C201G vs wt, HeLa cell extracts) was “without affecting the potency”, the “Effect of Cys32 mutation on activity of inhibitor” value (MGL Cys32 mutant) was “did not influence the activity” and the “Time-course of MGL inhibition” value (purified MGL) was “almost immediate blockade of MGL activity”. For the same compound, the “Vmax of MGL in presence of inhibitor” value (non-purified HeLa MGL; 100 nM inhibitor) was 174 ± 7 pmol/min/µg, the “Vmax of MGL in presence of inhibitor” value (non-purified HeLa MGL; 300 nM inhibitor) was 104 ± 7 pmol/min/µg and the “Vmax of MGL in presence of inhibitor” value (non-purified HeLa MGL; 500 nM inhibitor) was 51 ± 18 pmol/min/µg. The “Mechanism of MGL inhibition” value (non-purified HeLa MGL) was “rapid, reversible and non-competitive”, the “Effect on PEA levels” value ([2]; 1 μM, 30 min) was “not accompanied by any significant changes” and the “Cellular 2-AG concentrations” value ([2]; 1 μM, 30 min, over vehicle-treated neurons) was 1.6±0.1 fold change. For the same compound, the IC50 (rat ABHD6) was 98 ± 8 nM, the “Effect on ABHD12 activity” value (rat ABHD12) was “did not affect the activity” and the “Effect on diacylglycerol lipase activity” value [4] was “no significant effect”. For the same compound, the “Effect on FAAH activity” value (rat brain FAAH) was “no significant effect” and the “Effect on N-acylethanolamide acid amidase activity” value [5] was “no significant effect”.

`COC(=O)[C@]1(C)CC[C@]2(C)CC[C@]3(C)C4=CCc5c(cc(O)c(O)c5C)[C@]4(C)CC[C@@]3(C)[C@@H]2C1` [Pristimerol] showed an IC50 [1] of 4000 ± 500 nM.

In the case of `CC(C)=CCC[C@@H](C)[C@@H]1CC[C@]2(C)C3=C(CC[C@@]12C)[C@@]1(C)CC[C@H](O)C(C)(C)[C@@H]1CC3` [euphol], the IC50 [3, 6] is reported as 882 ± 78 nM, the IC50 [3, 7] is reported as 513 ± 9 nM and the “Effect of Cys208 replacement on concentration-response curve” value (MGL C208G mutant; C208G vs wt, HeLa cell extracts) is reported as “no effect”. The IC50 (MGL C201G mutant) was 2600 ± 200 nM, the “Effect of Cys32 mutation on activity of inhibitor” value (MGL Cys32 mutant) was “did not influence the activity” and the “Mechanism of MGL inhibition” value (non-purified HeLa MGL) was “reversible and non-competitive”. The “Effect on PEA levels” value ([2]; 10 μM, 30 min, data not shown) was “small, non-significant change”, the “Cellular 2-AG levels” value ([2]; 10 μM, 30 min, over vehicle-treated neurons) was 1.2±0.2 fold change and the IC50 (rat ABHD6) was 9000 ± 1000 nM.
